Screening results (PubChem)
MrgX1 ag = agonists of human MrgX1 receptor, primary screen, HEK293 cells, Fluo-4 calcium flux | hit rate 0.44% among 310,000 | B-score at 10 µM | Fluo-4 calcium fluorescence, agonist mode; hits give high values;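 active = calcium response B-score plate-corrected fluorescence ratio at least 3 library SD, with starting fluorescence B-score inside 5 SD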
Target sequence (Q96LB2 whole entry, looked up): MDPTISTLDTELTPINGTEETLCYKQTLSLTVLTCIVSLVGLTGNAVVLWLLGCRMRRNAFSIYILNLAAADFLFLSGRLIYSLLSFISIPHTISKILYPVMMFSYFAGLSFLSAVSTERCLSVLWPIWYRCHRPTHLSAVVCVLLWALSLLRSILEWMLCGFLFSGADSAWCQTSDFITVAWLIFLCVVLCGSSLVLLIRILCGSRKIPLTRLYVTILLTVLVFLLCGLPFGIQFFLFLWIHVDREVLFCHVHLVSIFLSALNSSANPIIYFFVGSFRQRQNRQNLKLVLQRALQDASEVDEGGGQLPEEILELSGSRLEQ
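Material: MrgX1-expressing HEK293 cells; input: 15,000 cells per well; doses: test compound given as first of three sequential additions; schedule: overnight plating before 1 h dye loading; technique: Fluo-4 NW calcium-flux fluorescence, kinetic read; evaluation: baseline-normalised fluorescence change ratio, B-scored; control set: plate-wise positive and negative controls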
RGS4 block = RGS4 inhibitors, primary screen, cell-based, HEK293 M3R inducible RGS4, calcium flux | Regulator of G-protein signaling 4 (Homo sapiens), P49798 | Fluo-4 calcium flux; hits give high values; triggered by carbachol at its EC20 | B-score at 10 µM | hit rate 0.45% among 310,000;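 active = B-score, a plate-corrected calcium signal, over three deviations above library mean, with baseline fluorescence within five deviations of library mean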;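 note: RGS4 expression induced by doxycycline in cells with stable M3 receptor; B-score is computed from the integrated fluorescence ratio over baseline after carbachol; higher B-score means a larger calcium signal and so more RGS4 inhibition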
Target sequence (P49798 whole entry, looked up): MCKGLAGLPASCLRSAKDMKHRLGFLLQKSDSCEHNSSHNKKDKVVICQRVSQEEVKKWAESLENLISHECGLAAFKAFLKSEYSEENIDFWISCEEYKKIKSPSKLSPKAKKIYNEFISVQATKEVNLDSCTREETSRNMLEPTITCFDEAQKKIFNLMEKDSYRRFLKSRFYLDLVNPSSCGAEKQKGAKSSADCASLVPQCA
RGS4 pot = RGS4 potentiators or activators, primary screen, cell-based, HEK293 M3R inducible RGS4, calcium flux; carbachol calcium flux Fluo4; hits give low values; B-score at 10 µM; hit rate 0.92% among 310,000; AID 463111, 2010;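 active = B-score of the integrated calcium signal more than 4 SD below the library mean, with starting fluorescence not abnormally high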;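 note: negative B-score means reduced calcium response which marks RGS4 activation or potentiation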
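Material: M3R-expressing HEK293 line, RGS4 induced by doxycycline | Schedule: Overnight RGS4 induction, 30 min dye load 37 °C, 20 min compound RT | Measured by: Fluo4 fluorescence kinetic imaging of calcium | Read-out: Integrated calcium ratio converted to B score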
MrgX1 PAM = positive allosteric modulators of MrgX1, primary screen, HEK293 cells, Fluo-4 calcium flux. FDSS; hits give high values. B-score at 10 µM. hit rate 0.63% among 310,000. AID 588675, 2011;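 active = plate-corrected calcium response at least 3 library SD above typical, normal starting fluorescence, not activating the receptor alone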;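 note: compound read alongside a low EC10 to EC30 dose of BAM8-22 agonist; peak minus trough fluorescence over baseline measured at the second addition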
MrgX1 antagonist = antagonists of human MrgX1 receptor, primary screen, HEK293 cells, Fluo-4 calcium flux | Mas-related G-protein coupled receptor member X1 (Homo sapiens), Q96LB2 | BAM8-22 antagonism; hits give low values | B-score at 10 µM | hit rate 1.3% among 310,000 | AID 588676, 2011;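 active = calcium-response B-score plate-corrected more than 3 library SD below zero, starting fluorescence within 5 deviations, no agonist response on first addition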;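 note: peak minus trough fluorescence over baseline after final BAM8-22 challenge near maximal dose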
* hit, by the source's call; i = inactive; / = no result given. Most compounds without a hit are left out; they make up all but 3.5% or so of the library.

SMILES	MrgX1 ag	RGS4 block	RGS4 pot	MrgX1 PAM	MrgX1 antagonist
CC(=O)N1CCN(C(=O)COc2ccc(Br)cc2)CC1	i	i	i	i	i
C[C@H]1CCC(=O)N([C@H](COc2ccccc2)Cc2ccccc2)CC1	i	i	i	i	i
CCn1nc(NS(=O)(=O)c2ccccc2[N+](=O)[O-])c2cc3ccc(C)cc3nc21	i	i	i	9.19*	i
COc1ccc(O)c(CN2CCCC(N3CCc4ccccc4C3)C2)c1 (stereo not drawn)	i	i	i	i	i
COc1ccc(C(=O)Oc2cc(C)c(CN3CCOCC3)cc2C)cc1OC	i	i	i	i	i
Cc1ccc(-c2nc(C(=O)NCC3CCCO3)cc3c2[nH]c2ccccc23)cc1 (stereo not drawn)	i	i	-7.04*	i	i
C=C(C)CNC(=S)N/N=C(\C)c1ccc(Cl)s1	i	i	i	i	-6.07*
Cc1ccc(S(=O)(=O)N[C@H](C(=O)Oc2ccc3c(C(F)(F)F)cc(=O)oc3c2)c2ccccc2)cc1	28.6*	i	i	i	i
Cc1ccccc1CSc1ccc(-c2ccc3c(c2)OCO3)nn1	i	i	i	i	i
O=C(O)C1CC=CCC1C(=O)Nc1cccc(Cl)c1 (stereo not drawn)	i	i	i	i	i
O=C(CN1CCC(n2cnc3cc(F)ccc32)CC1)Nc1ccccc1Br	i	i	i	i	i
CN(C)S(=O)(=O)c1ccc(C(=O)NCCN2C(=O)S/C(=C\c3cccnc3)C2=O)cc1	i	i	i	i	i
CCCn1c(SCC(=O)NCc2ccc(OC)cc2)n[nH]c1=O	i	i	i	i	i
CCCCNc1c(-c2ccc(SC3CCCCC3)cc2)nc2ccccn12	i	i	i	i	i
FCCCOc1ccc(/C=N/OCc2ccc(Cl)cc2Cl)cc1	i	i	i	i	-5.5*
CC(C)(O)C(=O)NNC(=S)NCc1ccco1	i	i	i	i	-5.35*
CC(C)CC(=O)Nc1ccc(C(=O)CN2CCC(C)CC2)cc1	i	i	i	i	i
COC(=O)c1c(-c2cccc(C)c2)csc1NC(=O)C1CCCO1 (stereo not drawn)	i	i	i	i	i
c1ccc(CN2CCN(CCOCCOc3ccc4c(c3)CCC4)CC2)cc1	i	i	i	i	-5.6*
Cc1nnc2ccc(-c3cccc(NS(=O)(=O)c4ccccc4[N+](=O)[O-])c3)nn12	29.2*	i	i	i	i
CC[C@@H](C)[C@H](CNC)NC[C@@H](Cc1cccc2ccccc12)NCCc1cccc(C(F)(F)F)c1	i	i	-9.31*	i	i
COc1ccccc1OCCn1cc(C(=O)c2ccco2)c2ccccc21	i	i	-7.44*	i	i
COc1ccc(/C(=C/c2ccc(OC(F)F)c(OC)c2)C(=O)O)cc1OC	i	i	i	i	-5.76*
O=C(COc1ccc(Cl)cc1)NC1=NN(c2ccccc2)C(=O)C1	i	i	i	i	i
COc1ccc(C(=O)CC(=O)C(=O)Nc2ccc(Cl)cc2)cc1	i	i	i	i	i
SMILES	MrgX1 ag	RGS4 block	RGS4 pot	MrgX1 PAM	MrgX1 antagonist
CCN(CC)CCCN1C(=O)c2oc3ccccc3c(=O)c2C1c1cccc(OC)c1OC (stereo not drawn)	i	i	i	i	i
CCOC(=O)/C(C#N)=C/c1c(N2CCN(c3ccccc3)CC2)nc2c(C)cccn2c1=O	i	i	-7.75*	i	i
O=C(Cc1cccs1)Nc1ccc(-c2nnc(-c3ccccc3)o2)cc1	i	i	i	i	i
O=C(Nc1ccccc1-c1nnc(SCc2ccc(Cl)cc2)o1)c1ccccc1	i	i	i	i	-7.12*
Cn1nc(CC(=O)Nc2ncc(Br)s2)c2ccccc2c1=O	i	i	i	8.95*	i
O=C(O)c1ccccc1C(=O)c1ccc(Sc2ccc(Cl)cc2)c([N+](=O)[O-])c1	38*	i	i	i	i
COc1ccccc1CNC(=O)c1sccc1-c1ccccc1	i	i	i	i	i
Cc1cc(C)n(/N=C/c2ccccc2O)c(=O)c1	i	i	i	i	i
CC(=O)Nc1nc(C)c(-c2csc(Nc3cccc(C(C)=O)c3)n2)s1	i	i	-7.48*	i	i
CC(C)Nc1ccc(Nc2ccnc3cc4ccccc4cc23)cc1	i	i	-9.9*	i	i
O=C(CSCc1ccco1)c1ccc(Cl)s1	i	i	i	i	i
CCOC(=O)c1c(-c2cccc([N+](=O)[O-])c2)csc1NC(=O)C1CCCCC1	i	i	-9.19*	i	i
CCCc1cc(C(=O)Nc2cc(C)ccc2O)no1	i	i	i	i	i
CCCn1c(N)c(N(CCOC)C(=O)c2cc(C)cc(C)c2)c(=O)[nH]c1=O	i	i	i	i	i
CC(C)N1CCN(Cc2ccc(OCc3ccccc3)cc2)CC1CCO (stereo not drawn)	i	i	-7.04*	i	i
COc1cccc(CNC(=O)CCC2CCCN(C(=O)c3cc(C4CC4)[nH]n3)C2)c1 (stereo not drawn)	i	i	i	i	i
O=[N+]([O-])/C=C/c1c(OCc2ccccc2)ccc2ccccc12	i	13.1*	i	i	i
COc1ccccc1CN(C)C(=O)c1cc(-c2cccs2)nc2ccccc12	i	i	-8.58*	i	i
CCC(c1n[nH]c(=S)n1-c1ccccc1)N(C)C (stereo not drawn)	i	i	i	i	i
[N-]=[N+]=NC1C[C@H](n2ccc(=O)[nH]c2=O)O[C@@H]1CO (stereo partly drawn)	i	i	i	i	i
Oc1c(Cl)cc(Cl)cc1Sc1cc(Cl)cc(Cl)c1O	29.7*	i	i	i	i
Cc1ccc(-c2nc(Nc3cccc(C)c3)sc2CC(=O)O)cc1	i	i	i	i	i
COc1ccc2c(c1)[nH]c1c(N3CCN(Cc4ccc5c(c4)OCO5)CC3)ncnc12	i	i	i	i	-6.1*
Cc1ccc(-c2cc(C(=O)N/N=C/c3c(C)nn(-c4ccccc4)c3C)n[nH]2)s1	/	i	-7.7*	/	/
COc1ccc(C2=CC(c3ccc(C)cc3)n3nnnc3N2)cc1 (stereo not drawn)	i	i	i	i	i
